# In ChEMBL document CHEMBL4414574, “Structure-Based Discovery and Development of a Series of Potent and Selective Bromodomain and Extra-Terminal Protein Inhibitors” (J Med Chem, 2019):
# Calls of active or inactive are those of the source. No cut-off for these calls is given here.
# Columns and labels:
# Homo sapiens = species: Homo sapiens; assay: Antiproliferative activity against human TY82 cells after 72 hrs by CCK8 or SRB assay; type: functional, cell-based
# MV4-11 [1] = assay: Antiproliferative activity against human MV4-11 cells after 72 hrs by CCK8 or SRB assay; type: functional, cell-based
# RKO = assay: Induction of cell cycle arrest in human RKO cells assessed as increase in accumulation at G1 phase at 100 nM after 24 hrs by propidium iodide staining based flow cytometric analysis; type: functional
# MV4-11 [2] = assay: Antitumor activity against human MV4-11 cells xenografted in Balb/c nude mouse assessed as tumor growth inhibition at 50 mg/kg, po administered once daily and measured twice a week by caliper method relative to control; type: functional; details: MV4-11, po, read-out: TGI
# MV4-11 [3] = assay: Induction of apoptosis in human MV4-11 cells assessed as reduction in c-IAP2 level after 24 hrs by Western blot analysis; type: functional, cell-based
# MV4-11 [4] = assay: Induction of apoptosis in human MV4-11 cells assessed as reduction in c-IAP1 level after 24 hrs by Western blot analysis; type: functional, cell-based
# MV4-11 [5] = assay: Induction of apoptosis in human MV4-11 cells assessed as increase in cleaved caspase-8 level after 24 hrs by Western blot analysis; type: functional, cell-based
# Procedure, shortened: (§1)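 MV4-11 cells exposed to test agent at the indicated doses for 24 h. Lysates immunoblotted for full-length and cleaved caspase-3, -7, -8 and -9, with GAPDH as the loading reference.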
# MV4-11 [6] = assay: Induction of apoptosis in human MV4-11 cells after 24 hrs by Annexin V staining based assay; type: functional, cell-based
# MV4-11 [7] = assay: Induction of apoptosis in human MV4-11 cells assessed as reduction in XIAP level after 24 hrs by Western blot analysis; type: functional, cell-based
# MV4-11 [8] = assay: Induction of apoptosis in human MV4-11 cells assessed as increase in cleaved caspase-9 level after 24 hrs by Western blot analysis; type: functional, cell-based; procedure, shortened: as §1
# MM1.S [9] = assay: Antiproliferative activity against human MM1S cells after 72 hrs by CCK8 or SRB assay; type: functional, cell-based
# Procedure, shortened: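 IC50 against MM.1S cell proliferation was taken as the mean of three independent experiments, each run in triplicate, reported with SEM.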
# MV4-11 [10] = assay: Antitumor activity against human MV4-11 cells xenografted in Balb/c nude mouse assessed as tumor growth inhibition at 100 mg/kg, po administered once daily and measured twice a week by caliper method relative to control; type: functional; details: MV4-11, po, read-out: TGI
# [11] = Solubility of the compound in water; type: physicochemical; details: buffer
# [12] = Cmax in ICR mouse at 3 mg/kg, po administered via gavage measured after 0.25 to 24 hrs by UPLC/MS analysis; type: ADME, organism-based; set-up: dose 3 mg/kg, route oral; details: in vivo
# Procedure, shortened: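 Male ICR mice dosed orally in 1% DMSO/0.5% HPMC vehicle; plasma or brain drug levels used to derive Tmax, Cmax, AUC0-t, AUC0-inf and T1/2.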
# [13] = Intrinsic clearance in human liver microsomes at 1 uM preincubated for 5 mins followed by NADPH addition and measured after 5 to 30 mins by LC/MS/MS analysis; type: ADME, Microsome; details: read-out: CLH
# Procedure, shortened: (§2)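 Liver microsomes (0.5 mg/mL) preincubated 5 min at 37 °C with 1 μM compound in 0.1 M phosphate buffer pH 7.4 containing 1 mM EDTA and 5 mM MgCl2; started with 1 mM NADPH; sampled at 0, 5, 10 and 30 min; quenched with cold acetonitrile; parent remaining quantified by LC/MS/MS.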
# CYP2C19 = CYP2C19 (Homo sapiens, UniProt P33261); assay: Reversible inhibition of CYP2C19 in human liver microsomes at 10 uM using mephenytoin as substrate preincubated for 5 mins followed by NADPH generating system addition and measured after 20 mins relative to control; type: ADME; details: probe mephenytoin
# Procedure, shortened: (§3)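 Human liver microsomes 0.2 mg/mL, 100 mM phosphate pH 7.4, 10 μM test compound, probe cocktail (10 μM midazolam, 100 μM testosterone, 10 μM dextromethorphan, 20 μM diclofenac, 100 μM phenacetin, 100 μM mephenytoin); organic solvent <1%; 5 min preincubation at 37 °C, started with NADPH-generating system, 20 min reaction; metabolite formation expressed relative to PBS control.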
# Cytochrome P450 2C9 = Cytochrome P450 2C9 (Homo sapiens, UniProt P11712); assay: Time-dependent inhibition of CYP2C9 in human liver microsomes at 10 uM using diclofenac as substrate preincubated up to 30 mins followed by NADPH generating system addition and measured after 10 mins; type: ADME
# Procedure, shortened: (§4)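 Human liver microsomes 0.2 mg/mL, 100 mM phosphate pH 7.4, 10 μM test compound, preincubated 0, 5, 10 and 30 min at 37 °C; then NADPH plus probe cocktail (5 μM midazolam, 50 μM testosterone, 5 μM dextromethorphan, 10 μM diclofenac, 50 μM phenacetin, 50 μM S-(+)-mephenytoin) added; 10 min reaction; kobs in units of 10^-4/min.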
# Cytochrome P450 2C19 = Cytochrome P450 2C19 (Homo sapiens, UniProt P33261); assay: Time-dependent inhibition of CYP2C19 in human liver microsomes at 10 uM using mephenytoin as substrate preincubated up to 30 mins followed by NADPH generating system addition and measured after 10 mins; type: ADME; procedure, shortened: as §4
# Chain of Cytochrome P450 2C19 (P33261 whole entry): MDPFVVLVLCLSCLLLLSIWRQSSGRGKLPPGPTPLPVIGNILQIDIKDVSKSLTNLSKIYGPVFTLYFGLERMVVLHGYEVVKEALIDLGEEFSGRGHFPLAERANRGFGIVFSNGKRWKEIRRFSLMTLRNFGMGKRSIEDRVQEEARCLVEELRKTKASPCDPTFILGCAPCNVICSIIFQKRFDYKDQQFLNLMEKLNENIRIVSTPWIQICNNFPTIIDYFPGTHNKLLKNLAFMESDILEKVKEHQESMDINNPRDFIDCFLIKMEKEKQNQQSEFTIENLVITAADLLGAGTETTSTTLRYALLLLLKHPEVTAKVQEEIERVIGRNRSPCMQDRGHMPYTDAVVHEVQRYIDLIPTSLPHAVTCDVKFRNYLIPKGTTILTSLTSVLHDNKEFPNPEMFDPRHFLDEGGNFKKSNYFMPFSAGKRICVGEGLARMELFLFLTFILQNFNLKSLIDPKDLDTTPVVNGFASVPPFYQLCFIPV
# CYP3A4 = CYP3A4 (Homo sapiens, UniProt P08684); assay: Reversible inhibition of CYP3A4 in human liver microsomes at 10 uM using midazolam or testosterone as substrate preincubated for 5 mins followed by NADPH addition and measured after 20 mins relative to control; type: ADME; details: probe midazolam or testosterone; procedure, shortened: as §3
# Chain of CYP3A4 (P08684 whole entry): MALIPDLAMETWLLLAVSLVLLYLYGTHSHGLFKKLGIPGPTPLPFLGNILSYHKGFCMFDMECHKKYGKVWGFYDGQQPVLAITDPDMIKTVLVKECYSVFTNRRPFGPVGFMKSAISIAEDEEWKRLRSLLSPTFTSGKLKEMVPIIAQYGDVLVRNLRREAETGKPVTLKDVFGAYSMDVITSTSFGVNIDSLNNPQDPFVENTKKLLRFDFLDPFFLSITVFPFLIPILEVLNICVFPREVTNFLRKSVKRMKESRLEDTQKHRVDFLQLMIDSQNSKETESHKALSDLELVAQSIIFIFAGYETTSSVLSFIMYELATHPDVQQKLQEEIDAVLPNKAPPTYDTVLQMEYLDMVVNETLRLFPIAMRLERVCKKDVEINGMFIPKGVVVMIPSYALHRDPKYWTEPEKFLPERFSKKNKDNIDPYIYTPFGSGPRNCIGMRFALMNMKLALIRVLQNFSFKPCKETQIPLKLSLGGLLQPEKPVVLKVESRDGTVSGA
# [14] = Intrinsic clearance in mouse liver microsomes at 1 uM preincubated for 5 mins followed by NADPH addition and measured after 5 to 30 mins by LC/MS/MS analysis; type: ADME, Microsome; details: read-out: CLH; procedure, shortened: as §2
# [15] = Half life in human liver microsomes at 1 uM preincubated for 5 mins followed by NADPH addition and measured after 5 to 30 mins by LC/MS/MS analysis; type: ADME, Microsome
# [16] = Half life in ICR mouse at 3 mg/kg, po administered via gavage measured after 0.25 to 24 hrs by UPLC/MS analysis; type: ADME, organism-based; details: in vivo
# Procedure, shortened: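 Male ICR mice dosed orally; vehicle 1% DMSO/0.5% HPMC. Plasma pharmacokinetic parameters, including T1/2, were determined after the single oral dose.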
# [17] = biological target: Histone acetyltransferase p300 (Homo sapiens) (UniProt Q09472); assay: Inhibition of EP300 (unknown origin) at 1 uM
# Chain of Histone acetyltransferase p300 (Homo sapiens) (Q09472 whole entry): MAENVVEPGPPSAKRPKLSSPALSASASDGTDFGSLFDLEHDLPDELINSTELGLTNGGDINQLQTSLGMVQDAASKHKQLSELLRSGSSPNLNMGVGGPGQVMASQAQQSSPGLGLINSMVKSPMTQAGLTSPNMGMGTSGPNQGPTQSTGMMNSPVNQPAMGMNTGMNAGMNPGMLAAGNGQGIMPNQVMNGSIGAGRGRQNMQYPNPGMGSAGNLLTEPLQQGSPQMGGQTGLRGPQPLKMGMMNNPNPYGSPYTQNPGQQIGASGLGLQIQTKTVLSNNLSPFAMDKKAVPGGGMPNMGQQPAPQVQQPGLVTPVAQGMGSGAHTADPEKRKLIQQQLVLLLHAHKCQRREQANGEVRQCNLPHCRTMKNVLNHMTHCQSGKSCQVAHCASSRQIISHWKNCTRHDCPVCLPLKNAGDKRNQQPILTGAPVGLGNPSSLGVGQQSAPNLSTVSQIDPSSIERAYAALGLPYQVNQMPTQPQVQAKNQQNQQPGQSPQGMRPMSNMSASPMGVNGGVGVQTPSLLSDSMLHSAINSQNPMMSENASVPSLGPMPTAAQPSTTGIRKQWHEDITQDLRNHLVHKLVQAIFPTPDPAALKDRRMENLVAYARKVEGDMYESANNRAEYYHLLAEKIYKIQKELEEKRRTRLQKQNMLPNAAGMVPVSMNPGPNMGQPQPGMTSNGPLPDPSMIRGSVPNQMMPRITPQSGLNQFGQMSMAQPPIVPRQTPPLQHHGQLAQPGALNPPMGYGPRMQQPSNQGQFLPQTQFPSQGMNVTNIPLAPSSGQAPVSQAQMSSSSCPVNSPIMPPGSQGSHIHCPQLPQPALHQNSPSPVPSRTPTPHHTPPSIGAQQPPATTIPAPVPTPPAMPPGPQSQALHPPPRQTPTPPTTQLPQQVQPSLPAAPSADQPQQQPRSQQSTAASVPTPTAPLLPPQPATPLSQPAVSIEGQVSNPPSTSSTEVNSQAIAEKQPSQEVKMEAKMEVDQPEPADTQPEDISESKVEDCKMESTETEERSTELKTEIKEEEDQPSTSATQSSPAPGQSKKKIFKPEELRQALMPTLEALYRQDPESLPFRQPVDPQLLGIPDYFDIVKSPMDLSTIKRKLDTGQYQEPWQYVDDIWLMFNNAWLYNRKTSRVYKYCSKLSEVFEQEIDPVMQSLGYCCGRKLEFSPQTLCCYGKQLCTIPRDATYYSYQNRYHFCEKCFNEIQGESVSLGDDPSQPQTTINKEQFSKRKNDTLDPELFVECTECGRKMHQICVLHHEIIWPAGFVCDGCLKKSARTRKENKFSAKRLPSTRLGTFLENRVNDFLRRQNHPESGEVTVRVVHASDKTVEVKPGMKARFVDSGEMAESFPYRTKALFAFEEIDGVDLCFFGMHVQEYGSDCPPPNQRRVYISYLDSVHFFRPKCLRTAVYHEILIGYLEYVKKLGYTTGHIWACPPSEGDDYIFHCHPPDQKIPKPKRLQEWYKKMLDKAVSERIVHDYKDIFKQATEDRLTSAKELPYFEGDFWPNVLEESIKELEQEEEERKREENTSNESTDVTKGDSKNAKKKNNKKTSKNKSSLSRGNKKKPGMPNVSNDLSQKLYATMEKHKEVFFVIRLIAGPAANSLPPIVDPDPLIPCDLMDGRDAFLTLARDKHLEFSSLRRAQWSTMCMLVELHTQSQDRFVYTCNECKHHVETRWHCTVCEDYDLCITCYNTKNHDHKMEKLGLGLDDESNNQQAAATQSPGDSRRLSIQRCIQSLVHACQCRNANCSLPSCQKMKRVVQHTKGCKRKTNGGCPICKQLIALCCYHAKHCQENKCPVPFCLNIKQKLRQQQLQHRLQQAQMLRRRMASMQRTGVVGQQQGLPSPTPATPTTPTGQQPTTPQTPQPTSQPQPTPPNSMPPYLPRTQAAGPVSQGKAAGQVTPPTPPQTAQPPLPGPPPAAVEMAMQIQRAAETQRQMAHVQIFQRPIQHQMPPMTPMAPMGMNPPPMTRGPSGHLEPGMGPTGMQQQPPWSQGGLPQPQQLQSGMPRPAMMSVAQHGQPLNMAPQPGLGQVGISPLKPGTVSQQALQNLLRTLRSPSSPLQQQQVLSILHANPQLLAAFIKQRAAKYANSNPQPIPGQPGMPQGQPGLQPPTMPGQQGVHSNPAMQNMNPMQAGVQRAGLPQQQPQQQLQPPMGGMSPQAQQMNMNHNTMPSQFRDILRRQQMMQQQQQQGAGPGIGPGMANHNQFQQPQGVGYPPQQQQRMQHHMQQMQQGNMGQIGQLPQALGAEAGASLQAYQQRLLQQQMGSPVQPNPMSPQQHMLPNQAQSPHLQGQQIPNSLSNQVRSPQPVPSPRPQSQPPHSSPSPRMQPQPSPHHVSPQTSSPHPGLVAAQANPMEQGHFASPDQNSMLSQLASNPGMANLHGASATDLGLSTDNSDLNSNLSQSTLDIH
# Procedure, shortened: (§5)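 Bromodomain binding panel (32 bromodomains) screened at 1 μM; primary binding read-out reported as percent of control, lower values meaning stronger binding.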
# [18] = AUC (0 to t) in ICR mouse at 3 mg/kg, po administered via gavage measured after 0.25 to 24 hrs by UPLC/MS analysis; type: ADME, organism-based; set-up: time upper 24 hr, time lower 0.25 hr, dose 3 mg/kg, route oral; details: in vivo
# Procedure, shortened: (§6)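 Male ICR mice were dosed orally in 1% DMSO/0.5% HPMC vehicle. Plasma (and brain, where stated) concentrations gave Tmax, Cmax, T1/2, AUC0-t and AUC0-inf.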
# [19] = biological target: Bromodomain-containing protein 2 (Homo sapiens) (UniProt P25440); assay: Inhibition of BRD2 bromodomain 2 (unknown origin); procedure, shortened: as §5
# Chain of Bromodomain-containing protein 2 (Homo sapiens) (P25440 whole entry, looked up): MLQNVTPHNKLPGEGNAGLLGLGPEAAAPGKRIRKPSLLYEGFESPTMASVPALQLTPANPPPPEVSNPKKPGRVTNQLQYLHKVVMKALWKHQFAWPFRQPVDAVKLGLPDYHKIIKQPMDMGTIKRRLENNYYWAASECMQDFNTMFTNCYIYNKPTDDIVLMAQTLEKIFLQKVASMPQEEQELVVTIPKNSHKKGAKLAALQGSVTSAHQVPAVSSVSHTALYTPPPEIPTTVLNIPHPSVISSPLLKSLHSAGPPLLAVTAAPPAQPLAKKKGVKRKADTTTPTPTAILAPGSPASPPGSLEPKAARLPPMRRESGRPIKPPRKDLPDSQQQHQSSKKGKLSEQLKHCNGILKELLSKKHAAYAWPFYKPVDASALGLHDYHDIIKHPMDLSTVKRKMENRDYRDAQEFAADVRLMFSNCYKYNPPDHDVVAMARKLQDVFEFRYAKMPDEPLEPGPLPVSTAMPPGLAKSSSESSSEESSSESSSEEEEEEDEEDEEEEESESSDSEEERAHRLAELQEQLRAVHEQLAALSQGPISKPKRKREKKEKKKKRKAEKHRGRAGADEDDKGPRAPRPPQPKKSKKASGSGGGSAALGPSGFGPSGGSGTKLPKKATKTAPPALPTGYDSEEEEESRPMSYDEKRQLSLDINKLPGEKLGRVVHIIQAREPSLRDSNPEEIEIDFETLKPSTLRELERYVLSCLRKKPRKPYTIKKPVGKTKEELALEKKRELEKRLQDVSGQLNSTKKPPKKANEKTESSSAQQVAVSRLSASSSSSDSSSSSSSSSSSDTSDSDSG
# [20] = Half life in mouse liver microsomes at 1 uM preincubated for 5 mins followed by NADPH addition and measured after 5 to 30 mins by LC/MS/MS analysis; type: ADME, Microsome; details: mouse liver microsomes
# [21] = biological target: T1, Bromodomain-containing protein 4 (Homo sapiens, UniProt O60885); assay: Inhibition of BRD4 bromodomain 2 (unknown origin)
# Cytochrome P450 2D6 = Cytochrome P450 2D6 (Homo sapiens, UniProt P10635); assay: Time-dependent inhibition of CYP2D6 in human liver microsomes at 10 uM using dextromethorphan as substrate preincubated up to 30 mins followed by NADPH generating system addition and measured after 10 mins; type: ADME; procedure, shortened: as §4
# Chain of Cytochrome P450 2D6 (P10635 whole entry): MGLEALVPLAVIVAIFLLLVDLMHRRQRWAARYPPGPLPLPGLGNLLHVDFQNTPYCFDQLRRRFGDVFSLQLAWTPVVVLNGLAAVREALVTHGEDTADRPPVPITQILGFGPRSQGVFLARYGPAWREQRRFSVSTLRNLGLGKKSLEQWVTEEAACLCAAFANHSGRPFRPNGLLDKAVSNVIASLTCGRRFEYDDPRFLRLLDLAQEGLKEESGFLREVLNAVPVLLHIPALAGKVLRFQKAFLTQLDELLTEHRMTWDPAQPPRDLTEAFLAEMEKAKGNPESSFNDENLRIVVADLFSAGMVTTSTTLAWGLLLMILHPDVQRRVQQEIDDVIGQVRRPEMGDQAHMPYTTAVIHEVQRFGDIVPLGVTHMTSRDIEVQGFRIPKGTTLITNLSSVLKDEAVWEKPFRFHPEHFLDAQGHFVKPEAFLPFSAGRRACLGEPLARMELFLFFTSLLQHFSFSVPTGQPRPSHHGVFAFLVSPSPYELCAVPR
# [22] = AUC (0 to infinity) in ICR mouse at 3 mg/kg, po administered via gavage measured after 0.25 to 24 hrs by UPLC/MS analysis; type: ADME, organism-based; set-up: dose 3 mg/kg, time infinity, route oral; details: in vivo; procedure, shortened: as §6
# [23] = Solubility of the compound at pH 2 to 7; type: physicochemical; details: buffer
# [24] = Tmax in ICR mouse at 3 mg/kg, po administered via gavage measured after 0.25 to 24 hrs by UPLC/MS analysis; type: ADME, organism-based; details: in vivo
# Procedure, shortened: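 Male ICR mice dosed orally (3, 10 or 100 mg/kg, per line) in 1% DMSO/0.5% HPMC vehicle; plasma drug levels measured.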
# MM1.S [25] = assay: Antitumor activity against human MM1S cells xenografted in SCID mouse assessed as tumor growth at 20 mg/kg, po administered daily relative to control; type: functional
# Cytochrome P450 1A2 = biological target: T2, Cytochrome P450 1A2 (Homo sapiens, UniProt P05177); assay: Time-dependent inhibition of CYP1A2 in human liver microsomes at 10 uM using phenacetin as substrate preincubated up to 30 mins followed by NADPH generating system addition and measured after 10 mins; type: ADME; procedure, shortened: as §4
# T2 sequence (P05177 whole entry): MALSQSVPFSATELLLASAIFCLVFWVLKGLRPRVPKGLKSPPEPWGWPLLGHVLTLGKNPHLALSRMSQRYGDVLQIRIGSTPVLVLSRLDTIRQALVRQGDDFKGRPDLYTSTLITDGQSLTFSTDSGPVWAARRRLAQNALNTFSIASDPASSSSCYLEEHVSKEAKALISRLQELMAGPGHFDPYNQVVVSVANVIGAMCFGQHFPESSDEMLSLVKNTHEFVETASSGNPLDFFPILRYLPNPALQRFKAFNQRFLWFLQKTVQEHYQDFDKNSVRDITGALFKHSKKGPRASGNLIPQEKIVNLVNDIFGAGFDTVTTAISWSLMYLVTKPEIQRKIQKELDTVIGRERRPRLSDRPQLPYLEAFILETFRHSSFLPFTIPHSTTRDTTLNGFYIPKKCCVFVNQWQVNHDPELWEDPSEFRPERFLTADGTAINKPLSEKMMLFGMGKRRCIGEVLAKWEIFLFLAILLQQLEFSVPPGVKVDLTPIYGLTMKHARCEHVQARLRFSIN
# [26] = biological target: Bromodomain-containing protein 2 (Homo sapiens) (UniProt P25440); assay: Inhibition of BRD2 bromodomain 1 (unknown origin)
# Cytochrome P450 3A4 = Cytochrome P450 3A4 (Homo sapiens, UniProt P08684); assay: Time-dependent inhibition of CYP3A4 in human liver microsomes at 10 uM using midazolam or testosterone as substrate preincubated up to 30 mins followed by NADPH generating system addition and measured after 10 mins; type: ADME; procedure, shortened: as §4
# Chain of Cytochrome P450 3A4 (P08684 whole entry): as the sequence (P08684 whole entry) above
# CYP2C9 = CYP2C9 (Homo sapiens, UniProt P11712); assay: Reversible inhibition of CYP2C9 in human liver microsomes at 10 uM using diclofenac as substrate preincubated for 5 mins followed by NADPH generating system addition and measured after 20 mins relative to control; type: ADME; details: probe diclofenac; procedure, shortened: as §3
# [27] = biological target: T1, Bromodomain-containing protein 4; assay: Inhibition of BRD4 bromodomain 1 (unknown origin)
# Procedure, shortened: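 BRD4 BD1 (His6-tagged, E. coli BL21(DE3)-expressed, Ni-NTA purified) at 10 nM with 5 nM FITC-labelled (+)-JQ1 tracer; 50 mM HEPES pH 7.4, 150 mM NaCl, 0.5 mM CHAPS, DMSO 2‰ final; graded inhibitor; 4 h dark equilibration at room temperature; fluorescence anisotropy read (ex 485/em 530 nm). IC50 from two independent experiments in duplicate, mean ± SEM.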
# [28] = biological target: T1, Bromodomain-containing protein 4; assay: Displacement of 5-FITC labelled (+)-JQ1 from His6-tagged human BRD4 bromodomain 1 expressed in Escherichia coli BL21(DE3) )-codon plus-RIL cells incubated for 4 hrs in dark condition by fluorescence anisotropy binding assay
compound,measurement,setting,value
Cc1sc2c(c1C)C(c1ccc(Cl)cc1)=N[C@@H](CC(=O)Nc1ccc(O)cc1)c1nnc(C)n1-2 [BIRABRESIB],Activity,Homo sapiens,Active
same,Activity,MV4-11 [1],Active
same,Activity,RKO,Active
same,inhibition in vivo at 50 mg/kg,MV4-11 [2],71.5%
same,Activity,MV4-11 [3],Dose-dependent effect
same,Activity,MV4-11 [4],Dose-dependent effect
same,Activity,MV4-11 [5],Dose-dependent effect
same,Activity,MV4-11 [6],Active
same,Activity,MV4-11 [7],Dose-dependent effect
same,Activity,MV4-11 [8],Dose-dependent effect
same,IC50,MM1.S [9],6.3 nM
same,inhibition in vivo at 100 mg/kg,MV4-11 [10],87.5%
Cc1ccc(-n2c(C)nnc2-c2ccc3c(c2)N(C2CC2)C(C)C(=O)N3C)cc1 (centres undefined),solubility,[11],Insoluble
same,Cmax,[12],265 ng/mL
same,microsomal CLint at 1 µM,[13],44 µL/min/mg
same,"inhibition at 20 min, 10 µM",CYP2C19,41%
same,TDI,Cytochrome P450 2C9,Not Active
same,TDI,Cytochrome P450 2C19,Not Active
same,"inhibition at 20 min, 10 µM",CYP3A4,3%
same,microsomal CLint at 1 µM,[14],460 µL/min/mg
same,half-life at 1 µM,[15],31.5 min
same,half-life,[16],42 min
same,inhibition,[17],inactive
same,AUC(0-t),[18],243 ng·h/mL
same,inhibition,[19],Active
same,half-life at 1 µM,[20],3 min
same,inhibition,[21],Active
same,TDI,Cytochrome P450 2D6,Not Active
same,AUC(0-inf),[22],244 ng·h/mL
same,solubility,[23],Insoluble
same,Tmax,[24],18 min
same,T/C,MM1.S [25],67.4%
same,TDI,Cytochrome P450 1A2,Not Active
same,inhibition activity call (active/inactive),[26],Active
same,IC50,MM1.S [9],3.3 nM
same,TDI,Cytochrome P450 3A4,Not Active
same,"inhibition at 20 min, 10 µM",CYP2C9,10%
same,inhibition,[27],Active
same,IC50,[28],5.7 nM
